The values that follow come from the RNAGym collection of RNA variant scans (doi:10.1126/science.aae0568).

The chains are these.
B1: tRNA (parent)
chain: GUUCCGUUGGCGUAAUGGUAACGCGUCUCCCUCCUAAGGAGAAGACUGCGGGUUCGAGUCCCGUACGGAACG

Fewer inactive variants are shown than the library holds.

Variants of B1 are the subject of this data set. Description: yeast fitness relative to wild type (ratio to wild type); higher = fitter; tRNA-Arg(CCU), competitive growth, 37 C, YPD. The method, boiled down:
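A pool of Saccharomyces cerevisiae strains, each with a tRNA-Arg(CCU) gene variant at the native genomic locus, was competed in YPD at 37°C for 24 hours across six parallel replicates. The variants had been chemically synthesised at a 3% per-site mutation rate over 69 sites, and gene amplicons before and after competition were read by 100-nucleotide paired-end sequencing. Darwinian fitness relative to wild type rested on changes in genotype frequencies. Genotypes required ≥ 100 starting reads, and estimates < 0.5 were set to 0.5.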
As to GUUCCGAAGCCGUAAUGGUAACGCGUGUCCCUCGUAAGGAGAGGACUGCGGGUUUGAGUCCCGUACGGAACG [U7A U8A G10C C27G C34G A43G C55U], the yeast fitness was not above 0.5.

As for GUUCCGAUGGCGAAAUGGUAUCGCGUCUCCCUCCUAAGGAGAAGUCUGCGGGUUCGAGUCCCGUACGGAACG [U7A U13A A21U A45U], the yeast fitness turned out to be 0.649.

For GUUCCGAUGGCGUAAUGGCAACGCGUCUCCCUCCUAAGGAGAGGACUGCGGGUUCGAGUGCCGUACGGAACG [U7A U19C A43G C60G], the yeast fitness was not above 0.5.

GUUCCGAUGGCGUAAUGGUAACGCGUCUCCCUCCUAAGGAGAAGACUGCGGAUUCGAGUCCCGUACGGCACG [U7A G52A A69C]: the yeast fitness was not above 0.5.

Regarding GUUCCGAUGGCGUAACAGUAACGCGUCUUCAUCCUAAGGAGAAGACUGCGUGUUCGAGUCCCGUAGUGAACG [U7A U16C G17A C29U C31A G51U C66G G67U], the yeast fitness was not above 0.5.

With GUUCCGAUGGCGUAAUAGUAACGCGUCUCCCUCCUAAGGAGAAGCCAGCAGGUUCGAGUCCCGUACGGAACG [U7A G17A A45C U47A G50A], the yeast fitness is not above 0.5.

Turning to GUUCCGAUGGCGUAAUGGUAACGCAUCUCCUUCCUAAGGAGAAGACUGCGGGUUCGAGUCCCGUACGGAACG [U7A G25A C31U], the yeast fitness was 0.568.

Regarding GUUCCGAUGGCGUAAUAGUAACGUGUCUCCCUCAUAAGGGGAAGACUGCGGGUUCGAGUCUCGUACGGUACG [U7A G17A C24U C34A A40G C61U A69U], the yeast fitness is not above 0.5.

GUUCCGAUGGCAUAAUGGUAACGCGUCUCUCUCCUAAGGAGAAGACUGCGGGUUCGAGUCCCGUACGGAACG [U7A G12A C30U]: the yeast fitness was not above 0.5.

GUUCCGAUGGCGGAAUGGUAACGCGUCUCCCUCCUAAGGAGAAGACUGCGGGUUGGAGUCCCGUACGGAACG [U7A U13G C55G]: the yeast fitness is not above 0.5.

For the variant GUUCCGAUGGCGUAAUGGUAACGCGUCUCCCUCCUAAGGAGAACACUGCGGGUUCGAGUCCCGUAUGGAACG [U7A G44C C66U], the yeast fitness is not above 0.5.

For GUUCCGAUGGCGUAAUGGUAACGCGUCGCACUCCUAAGGAGAAGACUGCGGAUUCGAGUCCCGUACGGAACG [U7A U28G C30A G52A], the yeast fitness came to 0.595.

Consider GUUCCGAUGGCGUAAUGGUAACGCGUCUCCCUCCUAAGGAGAAAACUGCGGGUUCGAGUCCCGUACGGAACG [U7A G44A], for which the yeast fitness was 0.755.

For the variant GUUCCGAUGGCGUAAUGGUAACGCGUCUCCCUCCUAAGGAGAACACUGCGGGUUCGAGUCCCGUACGGAACG [U7A G44C], the yeast fitness turned out to be 0.718.

Regarding GUUCCGAUGGCGUAAUGGUAACGCGUCUCCCUCCUAAGGAGAAGACAGCGGGUUGGAGUCCCGUACGAAACG [U7A U47A C55G G68A], the yeast fitness was not above 0.5.

GUUCCGAUGGCGUAAUGGUAACGCGUCUCCCUCCUAAGGAGAAGACUGCGGGUUCGAGUCCCAUACGGAACG [U7A G63A]: the yeast fitness was 0.668.

Turning to GUUCCGAUGGCGUAAUGGUAACGCGUCUCCCUCCUAAGGAGAAGACUGCGAAUUCGAGUCCCGUACGGAGCG [U7A G51A G52A A70G], the yeast fitness is not above 0.5.

Regarding GUUCCGAUGGCGUAACAGUAACGCGUCUCCCUCGUAAGGAGAAGCCUGCGGCUUCGAGUCCCGUACGGAACG [U7A U16C G17A C34G A45C G52C], the yeast fitness was not above 0.5.

Take GUUCCGAUGGCGUAAUGGUAACGCGUCUCCCUCCUAAGGAGAAGACUGCGGGAUCGAGUCCCGUACGGAACG [U7A U53A]: the yeast fitness is not above 0.5.

For the variant GUUCCGAUGGCGUAAUGGUAACGCGUCUCCCUCCUAAGGAGAAGACUGCGAAUUCGAGUCCCGUACGGAACG [U7A G51A G52A], the yeast fitness was determined as 0.536.

Regarding GUUCCGAUGGCGUAAUGGAAACGCGUCUACCUCCUAAGGAGAAGACUGCGGGUUCGAGUCCCGUACGCAACG [U7A U19A C29A G68C], the yeast fitness was not above 0.5.

On to GUUCCGAUGGCGUAAUGGUAACAUGUCUCCCUCCAAAGGAGAAGACUGCGGGUUCGAGUACCGUACGGAACG [U7A G23A C24U U35A C60A], for which the yeast fitness was determined as 0.632.

For GUUCCGAUGGCGUAAUGGUAACGCGUCUCCCUCCUAAGGAGAAGACUGCGGGAUCGAGUCCCGUCCGGAGCG [U7A U53A A65C A70G], the yeast fitness is not above 0.5.

With GUUCCGAUGGCGUAAUGGUAACGCCUGUCCUUCCUAAGGAGAAGUCUGCGGGUUCGAGUCCCGCACGGAACG [U7A G25C C27G C31U A45U U64C], the yeast fitness is not above 0.5.

For the variant GUUCCGAUGGCGUAAUGGUAACGCGUCUCCCUCCUAAGGAGAAGACUGCGGGUUCGAGCCCCGUACGGAACG [U7A U59C], the yeast fitness was 0.662.

As for GUUCCGAUGGCGUAAUGGUAACGCGUCUCCCUCCUAAGGAGAAGACUGCGGGUUCGAGACCCGUACGGAACG [U7A U59A], the yeast fitness came out at 0.778.

For the variant GUUCCGAUGGCGUAACGGUAUCGCGACUCCCUCCUAAGGAGAAGAUUGCGGGUUCGAGUUCCGUACGGAACG [U7A U16C A21U U26A C46U C60U], the yeast fitness was 0.55.

GUUCCGAUGGCCUAAUGGUAACGCGUCUCCCUCUUAAGGAGAAGACUGCGGGUUCGAGUCCCGUAGGGAACG [U7A G12C C34U C66G]: the yeast fitness was not above 0.5.

In the case of GUUCCGAUGGCGUAAUGGUAACCCGUCUCCCUCCUAAGGAGAAGACUGCGGGUUCGAGUCCCGUAUGGAACG [U7A G23C C66U], the yeast fitness was not above 0.5.

For the variant GUUCCGAUGGCGUAACAGUAACGCGUCUUCAUCCUAAGGAGAAGACUGCGGGUUAGAGUCCCGUACGGAACG [U7A U16C G17A C29U C31A C55A], the yeast fitness was not above 0.5.

In the case of GUUCCGAUGGCGUAAUGGUAACGCGUCUCCCUCCUAAAGAGAAGACUGCGGCUUCGCGUCCCGUACGGAACG [U7A G38A G52C A57C], the yeast fitness is not above 0.5.

GUUCCGAUGGCGUAAUGGUAACGCCUGUCCUUCCUAAGGAGAAGUCUGCGGGUUCGAGUCCUGCACGGAACG [U7A G25C C27G C31U A45U C62U U64C]: the yeast fitness is not above 0.5.

Regarding GUUCCGAUGGCGUAAUCGUAACGCGUCUCCCUCCUAAGGAGAAGACUGCGAGUUCGAGUCCCGUACGGAACG [U7A G17C G51A], the yeast fitness was not above 0.5.

In the case of GUUCCGAUGGCGUAAUGGGAACGCGUCUCCCUCCUAAGGAGAAGACUGCGGGUUCGAAUCCCGUACGGAACG [U7A U19G G58A], the yeast fitness is not above 0.5.

For the variant GUUCCGAUGGCGUAAUGAUAACGCGUCUCCCUCCUAAGGAGAAGACUGCGGGUUCGAGUCCCGUACGGAACG [U7A G18A], the yeast fitness was found to be 0.689.

Take GUUCCGAUGGCGUAAUGGUAACGCGUCUCCCUCCUAAGGAAAAGACUGCGGGUUCGAGUCACGUACGGAACG [U7A G41A C61A]: the yeast fitness was not above 0.5.

On to GUUCCGAUGGCGUAAUGGUAACGCGUCUCCCUCCUAAGGAGAAGACUGCAGGUUCGAGUGCCGGACGGAACG [U7A G50A C60G U64G], for which the yeast fitness was not above 0.5.
